Screening data deposited in PubChem by several laboratories.
Only some compounds are listed: those with a hit (about 2.1% of all), similar ones and a draw of the others.
APJ antagonist: APJ receptor antagonism. P35414. CHO-K1 APJ beta-arrestin complementation, luminescence. inhibition, % at 20 µM. actives 0.32% (n = 330,000);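 active means inhibition above about 40% at 20 µM, limit read from the data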;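 further: cells challenged with 10 nM apelin-13 agonist together with compound; plate controls were apelin-13 plus DMSO wells for no effect and DMSO wells lacking apelin-13 for full effect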
HTR2A ag: activates the mouse 5-HT2A serotonin receptor; activation, % at 7.6 µM; P35363; CHO-K1 mHTR2A beta-arrestin complementation, luminescence; percent of 30 µM serotonin response; actives 0.66% (n = 360,000);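 active means activation above a run cutoff, the mean activation of all tested compounds plus 3 SD, cut at about 14% in these data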;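 further: 0% = plate median of compound wells and 100% = 30 µM serotonin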
EBI2 antag: EBI2 (human) antagonism; EBI2 beta-arrestin recruitment, luminescence, 7a,25-OHC stimulated; P32249; inhibition, % at 5 µM; actives 0.81% (n = 360,000); AID 651636; in the data active means inhibition above about 38%;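 further: enzyme fragment complementation signal reports receptor beta-arrestin coupling in cells; 0% = agonist plus DMSO wells and 100% = wells without agonist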
Target sequence (P32249 whole entry, looked up, the tested form may be a part): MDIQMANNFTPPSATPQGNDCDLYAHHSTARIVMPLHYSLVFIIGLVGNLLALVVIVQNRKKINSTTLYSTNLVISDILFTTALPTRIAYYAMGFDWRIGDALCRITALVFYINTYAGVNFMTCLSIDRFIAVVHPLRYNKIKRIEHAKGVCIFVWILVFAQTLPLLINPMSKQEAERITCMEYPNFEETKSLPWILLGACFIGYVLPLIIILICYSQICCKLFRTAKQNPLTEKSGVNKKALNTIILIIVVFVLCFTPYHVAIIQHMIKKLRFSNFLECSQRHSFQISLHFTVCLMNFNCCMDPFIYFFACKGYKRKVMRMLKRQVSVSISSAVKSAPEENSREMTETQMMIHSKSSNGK
APJ ag: APJ receptor agonism. P35414. activation, % at 20 µM. AID 2520. actives 0.11% (n = 330,000). CHO-K1 APJ PathHunter beta-arrestin, luminescence; 0% DMSO wells, 100% apelin;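 active means activation more than six SD over the plate average, tested at 20 µM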;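 further: 0% = DMSO alone and 100% = apelin-13 at 10 nM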
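Incubation: overnight seeding, 90 min compound at 25 °C, 1 h detection; test system: PathHunter CHO-K1 APJ (AGTRL-1) beta-arrestin reporter cells; amount: 1000 cells/well; doses: one dose, 20 µM compound, 1% DMSO; measured by: beta-gal luminescence; measure: agonist-driven arrestin binding to APJ; benchmarks: negative DMSO alone, positive Apelin-13 at 10 nM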
CCR6 antag: blocks CCL20-driven beta-arrestin recruitment at human CCR6. inhibition, % at 20 µM. CHO-K1 CCR6 PathHunter beta-arrestin, luminescence, CCL20-stimulated. AID 493098. actives 0.49% (n = 340,000);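 active means compounds whose inhibition of the agonist-driven luminescence signal at 20 µM reaches about 50%, limit read from the data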;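 further: cells stimulated with CCL20 at 14 nM final; plate controls were DMSO with CCL20 for no effect and DMSO without agonist for full effect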
CXCR6 block: CXCR6 (human) receptor inhibition. O00574. CHO-K1 PathHunter CXCR6 beta-arrestin, luminescence. inhibition, % at 20 µM. actives 0.36% (n = 360,000). AID 602244; in the data active means inhibition above about 34%, passing the limit was not always enough;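 further: antagonist mode with CXCL16 agonist at 10 nM final; 0% = 10 nM CXCL16 with DMSO and 100% = unstimulated wells without agonist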
EBI2 antag conf: confirmation of human EBI2 receptor antagonists; shares compounds with EBI2 antag; EBI2 beta-arrestin luminescence, 7a,25-OHC antagonism; inhibition, % at 5 µM; actives 29% (n = 2,400); AID 651997;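 active means inhibition of at least 50%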
EBI2 agonist: counter-screen for EBI2 antagonists: EBI2 agonist activity | activation, % at 5 µM | EBI2-expressing cells, agonist mode, luminescence, 60 min; 0% vehicle, 100% 7α,25-dihydroxycholesterol control | shares compounds with EBI2 antag | AID 652000 | 2,400 tested, under 10 active;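 active means activation of at least 50%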
bGal cs: beta-galactosidase inhibition counter-screen; actives 1% (n = 2,400); purified beta-galactosidase, luminescent Galacton Star, 15 min; inhibition, % at 5 µM; shares compounds with EBI2 antag;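 active means replicate-average signal at least 3 plate SD below neutral wells, shown as high inhibition, flagging enzyme-inhibiting false positives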;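 further: 0% = DMSO wells with enzyme and 100% = wells lacking enzyme; higher means stronger loss of beta-gal luminescence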
* = called active by the depositor; · = not tested or not shown.

SMILES	APJ antagonist	HTR2A ag	EBI2 antag	APJ ag	CCR6 antag	CXCR6 block	EBI2 antag conf	EBI2 agonist	bGal cs
Nc1c(S(=O)(=O)c2ccccc2)c2nc3ccccc3nc2n1/N=C/c1ccco1	-14	-1	67*	12	17	8	77*	0	-14
CC(Cc1ccccc1)NC(=O)CCCN1C(=O)c2ccccc2C1=O (configuration not stated)	5	1	-7	-1	7	-6	·	·	·
Cc1ccc(S(=O)(=O)N2CCN(C(=O)CCc3c[nH]c4ccccc34)CC2)c(C)c1	-8	-2	47*	-2	13	2	29	-1	-3
O=C(c1cc2c(ccc3ccccc32)o1)N1CCCCC1	2	0	51*	-5	8	-3	27	0	6
Cc1ccc(C2=CC(=O)C[C@H](c3ccc4c(c3)OCO4)C2)cc1	2	-1	48*	-1	18	4	37	1	10
CCCC(=O)N1CCCC1(C)C(=O)Nc1ccc2c(c1)CCN2C(C)=O (configuration not stated)	·	-2	-3	·	·	-10	·	·	·
Cc1ccc(CNC(=O)c2ccc(N(C)S(=O)(=O)c3ccccc3)cc2)cc1	-5	-7	83*	-2	19	-1	47	1	2
O=C(CN1C(=O)CSc2ncccc21)Nc1ccccc1F	-22	0	8	0	9	-3	·	·	·
O=C(COc1ccc(Cl)cc1)N1CCN(c2ncccn2)CC1	-22	4	73*	-5	-14	-3	58*	2	-2
CN1CCN(C(=O)/C=C/c2ccc([N+](=O)[O-])cc2)CC1	-5	0	22	0	10	-2	·	·	·
Cc1ccc(S(=O)(=O)N2CCN(C(=O)c3cc4c(s3)CCCC4)CC2)c(C)c1	11	-1	68*	-3	20	6	34	-1	-11
O=C(c1ccc(=O)[nH]n1)N1CCN(S(=O)(=O)c2cccc(F)c2)CC1	0	-4	-8	-2	4	3	·	·	·
COc1cccc(OCc2nnc(SCC(=O)N3c4ccccc4Sc4ccc(Cl)cc43)o2)c1	0	-6	53*	-3	-1	9	28	0	-1
CC(=O)Nc1cccc(NC(=O)c2cc(-c3cccnc3)nc3ccc(Br)cc23)c1	2	-2	-27	6	9	4	·	·	·
Cc1ccc(OCCC(=O)OCC(=O)Nc2ccc(F)cc2)cc1	-1	-2	-1	-7	0	2	·	·	·
CCN(CC)S(=O)(=O)c1ccc(N2CCCCC2)c(NC(=O)/C(C#N)=C/c2ccc(OC)cc2)c1	-9	-2	42*	-1	12	-5	41	1	-1
COc1ccccc1-c1cnc2c(Nc3cccc(OC(F)(F)C(F)F)c3)nccn12	·	1	68*	·	·	0	41	-1	-12
COc1ccc([C@H]2CC(=O)C=C(c3ccc(SC)cc3)C2)cc1	10	-8	71*	-5	20	10	47	0	-11
COc1ccccc1C1(CC(=O)N2CCCCC2)CCOC(C(C)C)C1 (configuration not stated)	-32	1	9	-6	22	9	·	·	·
CC(=O)c1nn(-c2ccc(Cl)cc2)cc1C(=O)c1ccc(C)cc1	14	-2	88*	0	2	9	51*	1	9
COc1ccc(CCC(=O)N2CCN(S(=O)(=O)c3ccc(C)cc3)CC2)cc1	9	11	49*	-3	8	-3	21	1	4
O=C(/C=C/c1ccc(Cl)cc1)N1CCN(c2ccc([N+](=O)[O-])c(N3CCOCC3)c2)CC1	·	4	96*	·	19	-5	88*	1	0
